Here are results for six molecules from ChEMBL document CHEMBL2040765, “Synthesis and anticancer activity of a series of norcantharidin analogues” (2012).

Holding throughout (assay type): functional
The test system of one experiment is A-431. As to the kind of experiment: Growth inhibition of human A431 cells at 100 uM after 72 hrs y MTT assay. As to conditions: for inhibition of growth at 100 µM: Homo sapiens, A-431, 72 h, read-out: GI. Summed up:
(§1)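 Log-phase cells in supplemented DMEM (10% FBS, 4 mM glutamine, antibiotics; 37 °C, 5% CO2) were plated in duplicate at 2500–4000 cells/well. Compound was added 24 h later at a fixed 100 µM, from 40 mM DMSO stocks. After 72 h, MTT absorbance was read at 540 nm and expressed as percent growth inhibition; 100% means total inhibition.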
(In general: Tetrazolium assays rely on reduction of a dye to a coloured formazan, in cell work by metabolically active cells.)

A further experiment deals with A2780. The experiment is described as follows: Growth inhibition of human A2780 cells at 100 uM after 72 hrs y MTT assay. The settings on record: for inhibition of growth at 100 µM: Homo sapiens, A2780, 72 h, read-out: GI. Put shortly:
as §1

For another experiment, the system named is SW480. As to the kind of experiment: Growth inhibition of human SW480 cells at 100 uM after 72 hrs y MTT assay. As to conditions: for inhibition of growth at 100 µM: Homo sapiens, SW480, 72 h, read-out: GI. Put shortly:
as §1

The test system of the next experiment is MCF7. The experiment is described as follows: Growth inhibition of human MCF7 cells at 100 uM after 72 hrs y MTT assay. As to conditions: for inhibition of growth at 100 µM: Homo sapiens, MCF7, 72 h, read-out: GI. Summed up: as §1
The test system of another experiment is DU-145. As to the kind of experiment: Growth inhibition of human DU145 cells at 100 uM after 72 hrs y MTT assay. The settings on record: for inhibition of growth at 100 µM: Homo sapiens, DU-145, 72 h, read-out: GI. Put shortly: as §1
In the next experiment the test system is HT-29. The experiment is described as follows: Growth inhibition of human HT-29 cells at 100 uM after 72 hrs y MTT assay. As to conditions: for inhibition of growth at 100 µM: Homo sapiens, HT-29, 72 h, read-out: GI. Put shortly:
as §1

Another experiment deals with NCI-H460. As to the kind of experiment: Growth inhibition of human H460 cells at 100 uM after 72 hrs y MTT assay. The settings on record: for inhibition of growth at 100 µM: Homo sapiens, NCI-H460, 72 h, read-out: GI. Summed up: as §1
Experiment [1] can be described thus: Growth inhibition of human SJ-G2 cells at 100 uM after 72 hrs y MTT assay. As to conditions: for inhibition of growth at 100 µM: Homo sapiens, SJ-G2, 72 h, read-out: GI. Summed up: as §1
Experiment [2] in a line: Growth inhibition of human BE(2)-C cells at 100 uM after 72 hrs y MTT assay. As to conditions: for inhibition of growth at 100 µM: Homo sapiens, BE(2)-C, 72 h, read-out: GI. Put shortly:
as §1

Take `O=C1O[C@H](OCC2CO2)[C@@H]2[C@H]1[C@H]1CC[C@@H]2O1` (stereo in doubt; 19): the results for the inhibition of growth at 100 µM in the experiment with A-431, in the experiment with DU-145 and in the experiment with NCI-H460 were 35%, 33% and 11%, respectively. Moreover, the “growth inhibition (GI)” value was 46% in the experiment on A2780; 32% in the experiment on SW480; 37% with MCF7; 69% in the experiment with HT-29; 75% in experiment [1].

With `CC1OC1CO[C@H]1OC(=O)[C@H]2[C@@H]1[C@@H]1CC[C@H]2O1` (stereo in doubt; 23), the “growth inhibition (GI)” value in experiment [2] worked out at 54%; in the experiment with A-431, 35%; in the experiment on SW480, 41%; in the experiment with MCF7, 61%; in the experiment on HT-29, 75%; in the experiment on NCI-H460 it was 24%. Besides, in experiment [1], the “growth inhibition (GI)” value was 88%. In addition, the results for the inhibition of growth at 100 µM in the experiment on A2780 and in the experiment on DU-145 were 55% and 37%, respectively.

Take `O=C1O[C@H](OCC2CO2)[C@@H]2[C@H]1[C@H]1CC[C@@H]2O1` (stereo in doubt; 20): the inhibition of growth at 100 µM in [2] turned out to be 42%; with SW480, 16%; in the experiment with MCF7 it was 43%; with HT-29, 52%; in [1] it was 59%. The “growth inhibition (GI)” value is on record as 18% in the experiment on A-431, 83% in the experiment on A2780, 21% with DU-145 and 7% in the experiment with NCI-H460.

With `CC1OC1CO[C@H]1OC(=O)[C@H]2[C@@H]1[C@@H]1CC[C@H]2O1` (stereo in doubt; 24), the inhibition of growth at 100 µM in experiment [2] worked out at 53%; with SW480, 37%; in the experiment with MCF7, 46%; with HT-29 it was 68%; in [1], 79%. Moreover, the “growth inhibition (GI)” value in the experiment on A-431 amounted to 17%; with A2780 it was 58%; in the experiment on DU-145 it was 20%; with NCI-H460, 9%.

On to `CC1OC1CO[C@@H]1OC(=O)[C@H]2[C@@H]1[C@@H]1CC[C@H]2O1` (stereo partly drawn), for which the inhibition of growth at 100 µM in experiment [2] was found to be 23%; in the experiment on A-431, 18%; with A2780, 26%; in the experiment on SW480, 17%; in the experiment with MCF7 it was 27%; in the experiment on DU-145, 17%. In addition, the inhibition of growth at 100 µM in the experiment on HT-29 was 70%; in the experiment with NCI-H460 it was 9%; in experiment [1], 80%.

With `O=C1O[C@@H](OCC2CO2)[C@@H]2[C@H]1[C@H]1CC[C@@H]2O1` (stereo in doubt; 21), the “growth inhibition (GI)” value is listed as 35% in experiment [2]; 23% in the experiment with SW480; 33% in the experiment with MCF7; 68% in the experiment on HT-29; 73% in [1]. Besides, the inhibition of growth at 100 µM in the experiment with A-431 is 22%; with A2780, 42%; with DU-145, 25%; with NCI-H460, 7%.
